FID counter = compounds displacing fluorescent DNA intercalator, primary screen, artefact control for HCV NS3 helicase inhibitor project, biochemical, FID fluorescence; inhibition, % at 7.9 µM; DNA fluorescent intercalator displacement; 0.17% of 290,000 active; in the data active = inhibition above about 37%;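 note: higher means more ethidium bromide displaced from hairpin DNA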
GPR7 antagonist = GPR7 receptor antagonists, primary screen, cell-based, fluorescence, single concentration; GPR7-expressing cells, fluorescence antagonist assay; inhibition, % at 4.4 µM; 1.1% of 290,000 active; AID 1861, 2009; in the data active = inhibition above about 16%, passing the limit was not always enough;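 note: cells stimulated with the agonist NPW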
core dimer inh = inhibitors of HCV core protein dimerization, primary screen, biochemical, TR-FRET, high-throughput; TR-FRET GST/Flag-core106 dimerization, 1536-well; inhibition, % at 5 µM; 0.33% of 300,000 active;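 active = inhibition above the mean of all tested compounds plus 3 SD, set per screening campaign, cut at about 45% in these data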
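Assay system: Tagged HCV core106 pair (GST and Flag) | Buffer or medium: KF-containing HEPES buffer, pH 7.45, DTT, CHAPS, BSA | Also added: Eu donor and XL665 acceptor anti-tag antibodies | Dosing: One concentration, 5 µM, in 0.5% DMSO | Timing: 4 h at 22.5 °C | Technique: TR-FRET 671 and 617 nm emission | Repeats: Singlicate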
GRK2 inh = compounds blocking aptamer binding on GRK2 – biochemical, human GRK2, bead flow cytometry, HTS, primary screen; 0.59% of 330,000 active; FAM-aptamer displacement from GRK2; inhibition of aptamer binding, % at 10 µM; AID 488847, 2010; Beta-adrenergic receptor kinase 1 (Homo sapiens), P25098;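 active = inhibition of aptamer binding above 40%, roughly 3 SD of noise, on plates passing a quality check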;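 note: median bead fluorescence of bound FAM aptamer so fluorescent compounds give negative values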
DAGLB inh = DAGLB lipase inhibitors, primary screen, biochemical, fluorescence, HTS; Diacylglycerol lipase-beta (Homo sapiens), Q8NCG7; AID 504411, 2011; inhibition, % at 5.17 µM; HEK293T DAGLB membrane lysate, EnzChek fluorogenic substrate; 0.059% of 340,000 active; in the data active = inhibition above about 34%
Target sequence (Q8NCG7 whole entry, looked up): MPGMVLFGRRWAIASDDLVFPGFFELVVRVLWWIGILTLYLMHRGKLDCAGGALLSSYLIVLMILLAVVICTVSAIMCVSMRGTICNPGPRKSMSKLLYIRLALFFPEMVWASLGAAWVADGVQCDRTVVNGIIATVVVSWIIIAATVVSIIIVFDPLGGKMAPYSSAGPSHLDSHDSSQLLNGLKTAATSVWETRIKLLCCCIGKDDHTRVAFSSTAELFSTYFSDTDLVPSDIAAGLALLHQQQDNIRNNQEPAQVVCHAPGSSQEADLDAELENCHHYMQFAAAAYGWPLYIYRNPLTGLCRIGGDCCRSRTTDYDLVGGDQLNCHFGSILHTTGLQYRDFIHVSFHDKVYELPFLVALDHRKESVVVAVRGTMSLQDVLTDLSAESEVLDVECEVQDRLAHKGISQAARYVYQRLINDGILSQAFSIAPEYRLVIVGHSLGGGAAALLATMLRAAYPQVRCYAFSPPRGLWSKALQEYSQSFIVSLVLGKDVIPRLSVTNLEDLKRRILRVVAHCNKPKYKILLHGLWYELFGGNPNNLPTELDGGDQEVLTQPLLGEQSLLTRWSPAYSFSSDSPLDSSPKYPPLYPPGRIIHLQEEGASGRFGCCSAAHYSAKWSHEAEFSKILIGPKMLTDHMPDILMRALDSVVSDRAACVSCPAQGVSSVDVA
NS3 helicase inh = inhibitors of HCV NS3 helicase, primary screen, biochemical, Cy5 molecular beacon fluorescence; Hepatitis C virus NS3 helicase; NS3 helicase DNA unwinding; inhibition, % at 10.9 µM; 0.56% of 290,000 active;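 active = inhibition above the mean of all tested compounds plus 3 SD, set per campaign, cut at about 35% in these data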
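Test system: hepatitis C virus NS3 helicase domain fragment enzyme. Also added: annealed dual-labelled DNA beacon duplex, ATP-started. Timing: 60 min unwinding reaction at 25 °C after ATP addition. Technique: Cy5 fluorescence. Measure: % inhibition of unwinding.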
Each line names hits and unclear results; the compound was inactive in the other large screens. Shown are actives, neighbours in structure and some others; about 2.2% of the full set was active somewhere.

CCN(CC)C(=O)[C@H]1C[C@H](CC(=O)NC(C)(C)C)C(=O)N2CCc3c([nH]c4cc(-c5ccco5)ccc34)[C@]12C	GRK2 inh 44 (no result: FID counter, GPR7 antagonist, core dimer inh, NS3 helicase inh)
OC(c1cc(-c2ccc(C(F)(F)F)cc2)nc(C(F)(F)F)c1)C1CCCCN1 (stereo unspecified)	GPR7 antagonist 42
O=C(Nc1ccccc1N1CCOCC1)c1cc(-c2ccco2)nc2ccccc12	core dimer inh 56
COc1ccc(-c2nc(-c3ccccc3)c(-c3cc([N+](=O)[O-])ccc3C)[nH]2)cc1O	none
O=C1CSC2=NCN(c3ccc4c(c3)OCO4)CN12	none
C#CCOCCOCCOCCNc1nc(N2CCN(C(=O)[C@H]([C@@H](C)CC)n3cc([C@@H](N)CO)nn3)CC2)nc(N2CCN(C(=O)[C@H](CCCCN)n3cc([C@@H](N)C(C)CC)nn3)CC2)n1 (stereo partly specified)	FID counter 52
CC1C/C(=C/c2ccco2)C(=O)/C(=C/c2ccco2)C1 (stereo unspecified)	none (no result: DAGLB inh)
O=C(NCc1ccc2c(c1)OCO2)c1cc([N+](=O)[O-])ccc1N1CCCCC1	GPR7 antagonist 37
COc1cc(C2NCCc3c2[nH]c2ccccc32)ccc1OC(C)C (stereo unspecified)	FID counter 37 (no result: DAGLB inh)
CCn1c2ccccc2c2cc(CNCc3ccc(OC)cc3OC)ccc21	GPR7 antagonist 29
COc1ccc(Cl)cc1NC(=O)C1CC(c2ccccc2O)=NO1 (stereo unspecified)	none (no result: GRK2 inh)
Cc1nn(-c2ncc(C(F)(F)F)cc2Cl)c(=O)n1-c1c(F)cccc1F	none
C#CCOCCOCCOCCNc1nc(N2CCN(C(=O)[C@H](CCCCN)n3cc([C@@H](N)CO)nn3)CC2)nc(N2CCN(C(=O)[C@H](Cc3cc4ccccc4[nH]3)n3cc([C@@H](N)CC(C)C)nn3)CC2)n1	FID counter 48.9 (no result: DAGLB inh)
C#CCOCCOCCOCCNc1nc(N2CCN(C(=O)[C@H]([C@@H](C)CC)n3cc([C@@H](N)Cc4ccc(O)cc4)nn3)CC2)nc(N2CCN(C(=O)[C@H](CCCCN)n3cc([C@@H](N)CO)nn3)CC2)n1	FID counter 58.0 (no result: DAGLB inh)
Cc1ccc(N/C(N)=N/c2nc(C)cc(N3CCCCC3)n2)c(C)c1	GPR7 antagonist 27
COc1ccc2c(CC(=O)Nc3ccc(OC)c(NS(=O)(=O)c4ccc(F)cc4)c3)coc2c1	core dimer inh 68.0
CCc1ccc(/C=C2/SC(=S)N(CCCC(=O)Nc3ccccc3C(=O)O)C2=O)cc1	none
COc1ccc2cc3c(N)nn(C(=O)c4cccc([N+](=O)[O-])c4)c3nc2c1	core dimer inh 58, GRK2 inh 73
CCCCCCCn1c2c(c(=N)c3c1CCC3)CCCC2	GPR7 antagonist 62 (no result: core dimer inh, GRK2 inh)
CN1CCN(CCNC(=O)c2ccc3nc(-c4ccc(F)cc4)c(-c4ccc(F)cc4)nc3c2)CC1	FID counter 47
COc1ccc(OCC(=O)OC(C)CN2CCOCC2)cc1 (stereo unspecified)	GPR7 antagonist 18.1
Cc1cc(C(=O)COC(=O)c2nccnc2N)c(C)n1C	none
CCn1cnc2cc(NCc3ccc(C)cc3)ccc21	none
Cn1cnc([N+](=O)[O-])c1S(=O)(=O)Oc1ccc(Cl)cc1	none (no result: FID counter, GPR7 antagonist, core dimer inh, GRK2 inh, NS3 helicase inh)
Cc1cc(C)cc(C(=O)NC(CC(N)=O)c2ccc(NCC3CC3)c([N+](=O)[O-])c2)c1 (stereo unspecified)	none
COCc1c(Br)c(C)nc(OCC(=O)N/N=C/c2cc(C)n(-c3ccc([N+](=O)[O-])cc3)c2C)c1C#N	core dimer inh 48
COC(=O)C1=C(C)N(Cc2ccccc2)C(=NCc2cccc(Cl)c2)N[C@H]1c1cccc(F)c1	none (no result: FID counter, GPR7 antagonist, core dimer inh, NS3 helicase inh)
O=C(CC1CC1)Nc1ccc2c(c1)[C@@H]1C[C@H](CC(=O)NC3CCCC3)O[C@@H](CO)[C@@H]1O2	none (no result: FID counter, GPR7 antagonist, core dimer inh, GRK2 inh, NS3 helicase inh)
COc1ccc(COc2cccnc2N)cc1	GPR7 antagonist 20
CCOC(=O)CN1C(=O)NC(C)(c2ccc(OC(F)F)cc2)C1=O (stereo unspecified)	none
Cc1oc2ccc(NS(=O)(=O)c3ccc(C(C)(C)C)cc3)cc2c1C(=O)Nc1ccccc1	core dimer inh 53.6
